Screening data as filed in PubChem BioAssay.
MrgX1 antag = blocks BAM8-22 activation of human MrgX1 receptor | AID 588676 | Q96LB2 | MRGX1-HEK293 calcium flux, Fluo-4, BAM8-22 antagonism; stronger effect = lower value | B-score at 10 µM | 310,000 compounds, 1.3% hits;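 active = calcium-response B-score plate-corrected more than 3 library SD below zero, starting fluorescence within 5 deviations, no agonist response on first addition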;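 note: peak minus trough fluorescence over baseline after final BAM8-22 challenge near maximal dose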
RGS4 block = inhibitors of human RGS4; HEK293 M3R/RGS4 inducible, Fluo-4 calcium flux; stronger effect = higher value; triggered by carbachol at its EC20; B-score at 10 µM; 310,000 compounds, 0.45% hits;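 active = B-score, a plate-corrected calcium signal, over three deviations above library mean, with baseline fluorescence within five deviations of library mean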;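 note: RGS4 expression induced by doxycycline in cells with stable M3 receptor; B-score is computed from the integrated fluorescence ratio over baseline after carbachol; higher B-score means a larger calcium signal and so more RGS4 inhibition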
Target sequence (P49798 whole entry, looked up): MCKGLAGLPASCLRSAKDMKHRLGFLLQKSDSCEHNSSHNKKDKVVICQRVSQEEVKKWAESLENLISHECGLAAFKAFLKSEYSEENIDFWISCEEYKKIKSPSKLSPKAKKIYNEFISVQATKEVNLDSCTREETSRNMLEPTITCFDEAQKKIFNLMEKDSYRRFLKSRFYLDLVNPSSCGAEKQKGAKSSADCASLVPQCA
MrgX1 PAM = allosterically activates human MrgX1 receptor signaling | AID 588675 | Q96LB2 | MrgX1-HEK293, Fluo-4 calcium flux, FDSS; stronger effect = higher value | B-score at 10 µM | 310,000 compounds, 0.63% hits;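 active = plate-corrected calcium response at least 3 library SD above typical, normal starting fluorescence, not activating the receptor alone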;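 note: compound read alongside a low EC10 to EC30 dose of BAM8-22 agonist; peak minus trough fluorescence over baseline measured at the second addition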
RGS4 act = potentiators or activators of RGS4. HEK293 M3R/inducible RGS4, carbachol calcium flux Fluo4; stronger effect = lower value. B-score at 10 µM. 310,000 compounds, 0.92% hits;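 active = B-score of the integrated calcium signal more than 4 SD below the library mean, with starting fluorescence not abnormally high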;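 note: negative B-score means reduced calcium response which marks RGS4 activation or potentiation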
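Material: Inducible-RGS4 HEK293 cells carrying M3 receptor; also added: carbachol at ECmax as muscarinic agonist stimulus; incubation: compound preincubation 20 min at room temperature before agonist; signal: Fluo4-AM (2 µM) calcium-flux fluorescence, kinetic read; measure: integrated calcium ratio converted to B score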
PHOSPHO1 inh = PHOSPHO1 (human) inhibition | Q8TCT1 | recombinant PHOSPHO1, absorbance phosphatase assay | AID 1565 | inhibition, % at 13.3 µM | 290,000 compounds, 1.1% hits; in the data active = inhibition above about 60%
Target sequence (Q8TCT1 whole entry, looked up): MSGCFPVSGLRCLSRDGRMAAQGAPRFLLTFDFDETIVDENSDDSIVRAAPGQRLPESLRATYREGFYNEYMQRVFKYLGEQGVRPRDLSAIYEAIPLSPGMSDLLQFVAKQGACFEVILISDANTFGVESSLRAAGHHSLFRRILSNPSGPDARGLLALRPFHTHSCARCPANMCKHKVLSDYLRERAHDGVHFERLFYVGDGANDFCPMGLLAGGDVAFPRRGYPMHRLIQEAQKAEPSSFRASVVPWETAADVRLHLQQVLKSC
MrgX1 ag = activates human MrgX1 receptor signaling; Q96LB2; AID 588627; B-score at 10 µM; 310,000 compounds, 0.44% hits; MrgX1-HEK293 cells, Fluo-4 calcium fluorescence, agonist mode; stronger effect = higher value;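 active = calcium response B-score plate-corrected fluorescence ratio at least 3 library SD, with starting fluorescence B-score inside 5 SD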
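Material: HEK293 cells stably expressing human MrgX1 receptor | Quantity: 15,000 cells per well | Times: Cells plated overnight, dye loaded 0.5 h 37 °C, 0.5 h room temperature | Measured by: Kinetic Fluo-4 NW fluorescence of intracellular calcium | Control set: Positive and negative controls per plate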
RGS4 act valid = RGS4 activation, validation assay; HEK293 M3R/RGS4 inducible, carbachol calcium flux Fluo4; shares compounds with RGS4 act; 1,100 compounds, 89% hits; AID 602282; inhibition, % at 10 µM;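 active = inhibition above 3 SD of the buffer control wells, cut at about 41% in these data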;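 note: signal is the integrated peak-minus-minimum Fluo4 fluorescence over baseline ratio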
M3R Ca counter = counter-screen for RGS4 activators: effect in non-induced cells | shares compounds with RGS4 act | HEK293 M3R non-induced RGS4, Fluo4 calcium flux; after carbachol challenge at its EC90 | inhibition, % at 10 µM | 1,100 compounds, 82% hits;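 active = inhibition exceeding 3 SD of buffer-only control wells, cut at about 26% in these data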;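 note: percent drop in integrated peak-minus-baseline over baseline Fluo4 ratio after carbachol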
Starred values were filed as active, the others as inactive; i = inactive; . = not tested or not shown. Only some compounds are listed: those with a hit (about 4.5% of all), similar ones and a draw of the others.

SMILES	MrgX1 antag	RGS4 block	MrgX1 PAM	RGS4 act	PHOSPHO1 inh	MrgX1 ag	RGS4 act valid	M3R Ca counter
COc1cccc(-c2ccc(-c3noc(-c4ccccc4F)n3)c(OC)n2)c1	i	i	i	i	0.2	i	.	.
COc1cccc(-c2nnc(SCC(=O)Nc3cc(C)ccc3OC)n2N)c1	i	i	i	i	4.6	i	.	.
COC(=O)c1ccc(-c2noc(CN3CCCCC3c3nccn3C)n2)cc1 (stereo not drawn)	i	i	i	-10.1*	44.0	i	91.0*	68.3*
O=C1Nc2ccc(Br)cc2C1=C1CCCCC1	i	i	i	-8.74*	49.6	i	36.5*	0.0
CC(C)CC(=O)NC1(C(F)(F)F)C(=O)Nc2c1c(=O)[nH]c(=O)n2Cc1ccco1 (stereo not drawn)	i	i	i	i	-4.2	i	.	.
CC(=O)c1ccc(NC(=O)Cc2cccs2)cc1	i	i	i	i	20.1	i	.	.
CC1=[N+](C)N(c2ccccc2)C(=O)C1N=Cc1ccccc1Cl (stereo not drawn)	i	i	i	i	4.9	i	.	.
CC(C)(C)c1csc(NC(=O)c2cccs2)n1	i	i	i	-8.24*	5.0	i	0.0	0.0
CC(C)(C)S(=O)(=O)c1ccsc1C(=O)O	i	i	i	-15.9*	-6.8	i	0.0	0.0
CCOC(=O)c1sc(NC(=O)CSc2nnc(-c3ccco3)n2CC)c(C(=O)OCC)c1C	i	i	i	-18.3*	25.5	i	92.0*	91.3*
O=C(CN(C(=O)CCC(=O)Nc1nccs1)c1ccccc1F)NCc1ccccc1	i	i	i	i	32.0	i	.	.
CC1(C)COC(c2cccc(C3=NC(C)(C)CO3)n2)=N1	i	i	i	i	4.5	i	.	.
Cc1cccc(C)c1NC(=O)CN(C)C(=O)C1CCN(c2ncnc3sc(C)c(C)c23)CC1	i	i	i	i	.	i	.	.
CN1CCC(C2(O)c3ccccc3CCc3ccccc32)CC1	i	i	i	-9.99*	4.5	i	62.0*	83.8*
CCCc1nc(SCC(=O)c2ccccc2)c2c(=O)n(C)c(=O)n(C)c2n1	i	i	i	-7.81*	26.2	i	93.5*	91.3*
O=C(Nc1ccccc1)Nc1cc(Cl)cc(Cl)c1	i	i	i	-8.28*	-0.5	i	62.5*	83.8*
CCCCc1ccc(NC(=S)NCc2ccc(OC)cc2)cc1	i	i	i	i	42.1	i	.	.
CCCCC1=CC2=CC(=O)C(C)(OC(=O)CC)C(=O)C2=CN1Cc1ccco1 (stereo not drawn)	i	i	i	i	35.3	i	.	.
CCc1cc2cc(C)cc(C)c2[nH]c1=S	i	i	i	i	-3.0	i	.	.
COC(=O)c1ccc(OCCN2CCCCCC2)cc1	i	i	i	-7.85*	18.0	i	66.0*	83.8*
CN(C)C(C)(C)C#CC(O)(c1ccccc1)c1ccccc1	i	i	i	-8.72*	23.0	i	92.0*	88.3*
O=C(OCC(=O)N1CCC(c2ccccc2)=N1)c1ccc([N+](=O)[O-])s1	i	i	i	i	.	i	.	.
COC(=O)c1cccc(NC(=O)CSc2nnc(C)n2Cc2ccccc2)c1	i	i	i	i	17.9	i	.	.
C/C(=N/OC(=O)c1ccc(C(F)(F)F)cc1)c1oc(C)nc1C	i	i	i	i	34.2	i	.	.
CCn1ccnc1CNC(=O)c1ccc2oc(C(C)C)nc2c1	i	i	i	-8.24*	-0.6	i	82.0*	47.3*
SMILES	MrgX1 antag	RGS4 block	MrgX1 PAM	RGS4 act	PHOSPHO1 inh	MrgX1 ag	RGS4 act valid	M3R Ca counter
Fc1cccc2sc(Nc3nc4ccccc4s3)nc12	i	i	i	i	-36.8	i	.	.
CC(C)CC(NC(=O)c1ccc(Cl)cc1)C(=O)OCC(=O)c1ccc2c(c1)NC(=O)CO2 (stereo not drawn)	i	i	i	-11.5*	-3.6	i	90.0*	80.3*
CCOc1ccc(C2CC(c3cccc(Cl)c3)n3nc(N)nc3N2)cc1 (stereo not drawn)	i	i	i	i	-0.6	i	.	.
Cc1ccc(-n2nnc3c(=O)oc4ccccc4c32)cc1	i	i	i	i	2.9	i	.	.
CC(=O)N1CCOc2ccc(S(=O)(=O)N3CCC(C(=O)Nc4ccc(C)cc4C)CC3)cc21	i	i	i	-8.63*	1.5	i	0.0	0.0
Cc1cn(-c2cc(NC(=O)c3ccc(C)c(NC(=O)c4cccc(-c5cn[nH]c(=O)c5)c4)c3)cc(C(F)(F)F)c2)cn1	i	i	i	i	-13.0	i	.	.
COc1cccc(CNC(=O)CCC2CCCN(c3cc(C)nc(N4CCCC4)n3)C2)c1 (stereo not drawn)	i	i	i	-11.7*	10.9	i	92.5*	93.8*
CCN(CC)CCNC(=O)c1ccc(NC(=O)c2c(C)nn(-c3ccc(F)cc3)c2Cl)cc1	i	i	i	-9.81*	32.0	i	92.5*	87.8*
CCCN(C(=O)c1cn(C)c(=O)c2ccccc12)c1ccccc1C	i	i	i	i	9.8	i	.	.
CC(C)C(O)(CC#CCN1CCCC1)c1ccccc1 (stereo not drawn)	i	i	i	-9.21*	26.5	i	92.0*	44.3*
Cc1ccc(/C=C(\CCC(=O)O)c2nc3ccccc3s2)cc1[N+](=O)[O-]	i	i	i	i	-8.1	i	.	.
O=C(N1CCOCC1)N1CCN(C(c2ccccc2)c2ccccc2)CC1	i	i	i	i	52.4	i	.	.
NS(=O)(=O)c1ccc(CCNC(=O)c2ccc(NC3=NC4CS(=O)(=O)CC4S3)cc2)cc1 (stereo not drawn)	i	i	i	i	35.0	i	.	.
Cc1ccccc1Cc1c(C)nc2nc(SCC(=O)NCCCN3CCCCC3)nn2c1C	i	i	i	-9.55*	31.9	i	74.5*	43.3*
C=CCn1c(C)csc1=Nc1ccc(C(=O)O)cc1	i	i	i	i	-98.9	i	.	.
OC(C#CCN1CCCC1)(c1ccccc1)c1cccc(F)c1 (stereo not drawn)	i	i	i	-8.39*	-7.5	i	91.5*	95.8*
COc1cccc(N=C2CC(C)(C)CC(=O)/C2=C(/O)c2ccccc2)c1	i	i	i	i	16.5	i	.	.
